Test results published in ChEMBL document CHEMBL1221338, “New antitumoral agents I: In vitro anticancer activity and in vivo acute toxicity of synthetic 1,5-bis(4-hydroxy-3-methoxyphenyl)-1,4-pentadien-3-one and derivatives” (Bioorg Med Chem, 2010).

Key:
[1] = tested on: UACC-62; experiment: Antitumor activity against human UACC62 cells after 48 hrs by SRB assay; type: functional, cell-based; details: UACC-62, 48 h
Method in brief: (§1)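 Human tumor lines in medium with 5% FBS and gentamicin, exposed in 96-well plates to four concentrations given in DMSO for 48 h at 37 °C, 5% CO₂. Cells fixed with trichloroacetic acid (added as 50% solution) for 30 min at 4 °C, washed, dried, stained with sulphorhodamine B. Protein content read at 540 nm.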

[2] = tested on: MCF7; experiment: Antitumor activity against human MCF7 cells after 48 hrs by SRB assay; type: functional, cell-based; details: MCF7, 48 h; method in brief: as §1
[3] = Antitumor activity against human NCI/ADR cells after 48 hrs by SRB assay; type: functional, cell-based; details: NCI/ADR-RES; method in brief: as §1
[4] = Antitumor activity against human 786-O cells after 48 hrs by SRB assay; type: functional, cell-based; details: 786-0, 48 h; method in brief: as §1
[5] = tested on: NCI-H460; experiment: Antitumor activity against human NCI-H460 cells after 48 hrs by SRB assay; type: functional, cell-based; details: NCI-H460, 48 h; method in brief: as §1
[6] = tested on: K562; experiment: Antitumor activity against human K562 cells after 48 hrs by SRB assay; type: functional, cell-based; details: K562, 48 h; method in brief: as §1
[7] = tested on: PC-3; experiment: Antitumor activity against human PC3 cells after 48 hrs by SRB assay; type: functional, cell-based; details: PC-3, 48 h; method in brief: as §1
[8] = tested on: OVCAR-3; experiment: Antitumor activity against human OVCAR-3 cells after 48 hrs by SRB assay; type: functional, cell-based; details: OVCAR-3, 48 h; method in brief: as §1
[9] = tested on: HT-29; experiment: Antitumor activity against human HT-29 cells after 48 hrs by SRB assay; type: functional, cell-based; details: HT-29, 48 h; method in brief: as §1
[10] = tested on: B16-F10; experiment: Antiproliferative activity against mouse B16F10 cells after 24 hrs by MTT assay; type: functional, cell-based; details: B16-F10, 24 h
Method in brief: (§2)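 Murine tumor cells grown to confluence, then exposed for 24 h to a range of concentrations diluted in Miglyol 810, with a Miglyol-only diluent control. MTT (5 mg/ml stock) added for 3 h at 37 °C, 5% CO₂. Plates centrifuged, supernatant removed, formazan dissolved in DMSO, absorbance read at 540 nm.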

[11] = tested on: L1210; experiment: Antiproliferative activity against mouse L1210 cells after 24 hrs by MTT assay; type: functional, cell-based; details: L1210, 24 h; method in brief: as §2
[12] = Antiproliferative activity against mouse macrophages after 24 hrs by MTT assay; type: cell-based; details: Macrophage
Method in brief: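 Peritoneal macrophages lavaged from anesthetized normal Balb-C mice with heparinized saline. Cells pelleted, resuspended in RPMI-1640 with 10% FBS at 10⁶/ml, plated, and exposed for 24 h to compound dilutions in Miglyol 810, with a diluent control. MTT (5 mg/ml stock) for 3 h at 37 °C, formazan dissolved in DMSO, read at 540 nm.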

[13] = Toxicity in Swiss albino mouse for 14 days; type: organism-based; details: in vivo
Method in brief: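 Male albino Swiss mice (~25 g; 20 animals split equally into treated and control groups), acclimatised at least 7 days and fasted 12 h. Single intraperitoneal dose of 1, 2.5 or 5 g/kg body weight. Deaths and signs of toxicity observed for at least 14 days. LD50 by Litchfield and Wilcoxon's method; OECD425 protocol.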

| IC50 [2] [µM] | IC50 [5] [µM] | IC50 [6] [µM] | IC50 [7] [µM] | IC50 [8] [µM] | IC50 [9] [µM] | Structure (SMILES) | IC50 [1] [µM] | IC50 [3] [µM] | IC50 [4] [µM] | IC50 [10] [µM] | IC50 [11] [µM] | IC50 [12] [µM] | LD50 at 336 h [13] [mg/kg] |
| --- | --- | --- | --- | --- | --- | --- | --- | --- | --- | --- | --- | --- | --- |
| 18.2 | 34.1 | 4.8 | 60.5 | 30.3 | 4.04 | COc1cc(/C=C/C(=O)/C=C/c2ccc(OCC=C(C)C)c(OC)c2)ccc1OCC=C(C)C | 30.6 | 7.22 | 7.87 |  |  |  |  |
| 2 | 1.86 | 1.83 | 2.32 | 2.32 | 2.43 | COc1ccc(/C=C/C(=O)/C=C/c2ccc(OC)c(OC)c2)cc1OC | 2.12 | 2.37 | 3.36 |  |  |  |  |

Continued, compound first:

| Structure (SMILES) | IC50 [2] [µM] | IC50 [5] [µM] | IC50 [6] [µM] | IC50 [7] [µM] | IC50 [8] [µM] | IC50 [9] [µM] | IC50 [1] [µM] | IC50 [3] [µM] | IC50 [4] [µM] | IC50 [10] [µM] | IC50 [11] [µM] | IC50 [12] [µM] | LD50 at 336 h [13] [mg/kg] |
| --- | --- | --- | --- | --- | --- | --- | --- | --- | --- | --- | --- | --- | --- |
| COc1cc(/C=C/C(/C=C/c2ccc(O)c(OC)c2)=C(C#N)C#N)ccc1O | 5.24 | 6.89 | 7.59 | 4.25 | 115 | 3.37 | 3.34 | 2.97 | 7.14 |  |  |  |  |
| COc1cc(/C=C/C(=O)/C=C/c2ccc(OC(C)=O)c(OC)c2)ccc1OC(C)=O | 1.09 | 1.7 | 1.41 | 0.95 | 1.39 | 1.48 | 4.31 | 3.12 | 0.66 | 220 | 246 | 275 | 3680 |
| COc1cc(/C=C/C(=O)/C=C/c2ccc(O)c(OC)c2)ccc1O | 0.12 | 1.53 | 1.84 | 1.25 | 2.2 | 2.3 | 0.09 | 0.83 | 1.99 | 21.5 | 56.1 | 51.8 | 8540 |
